A selection: hits, their analogues and other compounds. The true share with any hit is near 1.2%.
CSN deneddyl inh: CSN deneddylation inhibition. Q92905. hit rate 0.38% among 360,000. AID 651999. Purified CSN, SCF-Nedd8-OG deneddylation, fluorescence polarization. inhibition, % at 12.5 µM;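 active = pattern-corrected inhibition above about 35%, with an unprinted fluorescence ratio check between 0.5 and 1.5, limit read from the data, passing the limit was not always enough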;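 note: 0% = enzyme with substrate and 100% = substrate without enzyme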
Target sequence (Q92905 whole entry, looked up, one chain of several): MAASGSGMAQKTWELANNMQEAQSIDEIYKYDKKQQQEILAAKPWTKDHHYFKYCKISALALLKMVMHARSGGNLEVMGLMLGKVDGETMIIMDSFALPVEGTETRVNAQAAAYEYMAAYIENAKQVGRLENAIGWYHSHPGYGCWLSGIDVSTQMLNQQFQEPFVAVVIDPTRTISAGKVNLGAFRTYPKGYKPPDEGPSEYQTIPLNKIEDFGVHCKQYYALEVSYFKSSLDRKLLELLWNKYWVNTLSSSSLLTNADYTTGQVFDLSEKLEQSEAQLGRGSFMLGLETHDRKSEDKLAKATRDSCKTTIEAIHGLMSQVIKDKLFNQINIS
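Detection – fluorescence polarization · System – HEK293T-derived human Csn5 enzyme · Controls – substrate-only high control, full reaction low control · Timing – 90 min, room temperature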
TPT1 inh: blocks Candida albicans tRNA 2'-phosphotransferase. recombinant caTPT1, FP RNA substrate dephosphorylation. inhibition, % at 5 µM. hit rate 0.81% among 300,000. AID 1962;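 active = inhibition above the mean of all tested compounds plus 3 SD, set per screening campaign, cut at about 24% in these data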;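 note: plate controls were DMSO alone for no effect and ferristatin control at 100 nM for full effect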
Rtt109 Vps75: inhibitors of Candida albicans Rtt109/Vps75 histone acetyltransferase. hit rate 0.16% among 330,000. purified Rtt109/Vps75, ThioGlo CoA-SH fluorescence, 4 h. inhibition, % at 34.9 µM;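 active = inhibition of at least 50% in every replicate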
HNF4A DNA FP: change in binding of human HNF4 alpha to DNA. hit rate 0.3% among 360,000. HNF4a-FITC DNA binding, fluorescence polarization, 1 h. activity change, % at 10 µM. P41235; in the data active = activity change above about 30%, passing the limit was not always enough
TPT1 inh confirm: TPT1 (C. albicans) inhibition, confirmation; shares compounds with TPT1 inh; recombinant caTPT1, fluorescence polarization, RNase T1 coupled; inhibition, % at 5 µM; hit rate 74% among 2,400; AID 2149;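 active = inhibition above the primary screen limit, the mean inhibition of all tested compounds plus 3 SD, cut at about 25% in these data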
RNase T1 counter: RNase T1 inhibition in TPT1 counter-screen. shares compounds with TPT1 inh. RNase T1 cleavage, fluorescence polarization, 1536-well. inhibition, % at 5 µM. hit rate 83% among 2,400;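 active = inhibition above the solvent-only control well mean plus 3 SD, limit set per screening run, cut at about 23% in these data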;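 note: plate controls were DMSO wells with enzyme for no effect and wells without RNase T1 for full effect; inhibitors block cleavage so intact labeled substrate keeps polarization high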
Target sequence (P00651 whole entry, looked up): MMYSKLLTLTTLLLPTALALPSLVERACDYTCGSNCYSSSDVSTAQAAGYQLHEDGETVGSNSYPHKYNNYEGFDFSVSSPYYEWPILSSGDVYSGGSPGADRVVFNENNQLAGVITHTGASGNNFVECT
* marks the source's active call; other numbers are inactive results; ? = inconclusive; / = no result given.

SMILES	CSN deneddyl inh	TPT1 inh	Rtt109 Vps75	HNF4A DNA FP	TPT1 inh confirm	RNase T1 counter
CN1C(=O)C(CCC(=O)O)NC1=S (centres undefined)	-3	4	-4	-3	/	/
CCOC(=O)c1c(NC(=O)COC(=O)CCOc2ccc(C)cc2)sc(C(=O)N(C)C)c1C	3	6	4	5	/	/
O=C(O)c1ccccc1-c1ccc(/C=c2\sc3nc4cc(Br)cnc4n3c2=O)o1	186*	84*	0	-5	131*	122*
Cc1ccc(C)c(OCC(=O)Nc2ccc(C(=O)O)cc2NC(=O)COc2cc(C)ccc2C)c1	3	0	-3	1	/	/
CCN(CC)c1ccc(C=C2C(=O)OC3(CCCCC3)OC2=O)cc1	26	101*	3	10	166*	156*
CCCCC1(C)OC(=O)C(=Cc2ccc(N(CC)CC)cc2)C(=O)O1 (centres undefined)	27	92*	3	7	167*	155*
Cc1noc(NS(=O)(=O)c2ccc(N/C=C\C(=O)c3ccc(Br)cc3)cc2)c1C	2	2	27	3	/	/
O=S(=O)(Cc1ccco1)Cc1nc(-c2ccc(Cl)cc2)cs1	1	0	/	2	/	/
Cc1ccc(CNC(=O)/C(C#N)=C\c2ccc(N(C)C)cc2)cc1	/	58*	/	/	64*	80*
C[C@H]1CN([C@@H](C)CO)C(=O)CCCn2nncc2CO[C@@H]1CN(C)S(=O)(=O)c1cccc(F)c1	-2	/	/	3	/	/
COc1cccc(/C=C2/CN(C)CC3=C2OC(N)=C(C#N)C3c2cccc(OC)c2)c1 (centres undefined)	12	40*	0	10	25*	34*
CC(Oc1ccccc1)C(=O)Nc1ccc(F)c(S(=O)(=O)N2CCOCC2)c1 (centres undefined)	-4	/	-1	1	/	/
O=C(CCN1C(=O)/C(=C/c2cccs2)SC1=S)N1CCCCC1	8	33*	-6	10	34*	46*
O=C(N/N=C/c1ccc2c(c1)OCO2)c1cc(-c2ccccc2)nc2ccccc12	-1	2	?	0	/	/
CC1(C(=O)NCc2ccccc2)CN(S(C)(=O)=O)CC(=O)N1Cc1cccc(C(F)(F)F)c1 (centres undefined)	2	/	/	0	/	/
O=C(NCCc1ccc(C(F)(F)F)cc1)C1CCC(=O)N(CCCc2ccccc2)C1 (centres undefined)	1	-3	19	-1	/	/
CCN(CC)c1ccc(/C=C(\C#N)C(=O)NCc2ccccc2)cc1	3	89*	8	41*	107*	114*
Cc1cc(C(=O)OCC(=O)NC(C)c2ccc(F)cc2)c(C)o1 (centres undefined)	0	/	-6	3	/	/
CC(C)N1CCc2c(sc(N)c2C#N)C1	9	30*	-16	19	42*	48*
CNC(=S)N/N=C/c1c2ccccc2c(Cl)c2ccccc12	0	25*	-1	5	18	24*
CSc1ccccc1NC(=O)CSCc1nc2sc(C)c(C)c2c(=O)[nH]1	1	16	-2	5	/	/
CCCCn1c(O)c(/C=C/C=C/C=Nc2ccccc2)sc1=S	24	44*	6	51*	20	28*
CC(=O)c1cnc2nc(SCc3cccc(C)c3)nn2c1C	0	4	8	3	/	/
COc1ccc(NS(=O)(=O)c2cc([N+](=O)[O-])ccc2N/N=C\c2c(C)[nH]c3ccccc23)cc1	25	72*	1	65*	75*	86*
CCCCCCN1C=CC=C/C1=C/C=C(C#N)C#N	13	62*	-3	22	80*	89*
SMILES	CSN deneddyl inh	TPT1 inh	Rtt109 Vps75	HNF4A DNA FP	TPT1 inh confirm	RNase T1 counter
CCOc1ccc(N2C(=O)S/C(=C\c3ccc(O)c(OC)c3)C2=O)cc1	5	66*	-3	11	48*	58*
Cc1ccc2[nH]cc(/C=C/c3cc[n+](C)cc3)c2c1	89	/	-4	95	/	/
COc1ccc(C2C(C#N)=C(N)N(c3cccnc3)C3=C2C(=O)CCC3)cc1Cn1cc([N+](=O)[O-])cn1 (centres undefined)	5	37*	19	28	43*	55*
O=C1C=C(/C=C/c2ccccc2)C[C@@H](c2ccc3c(c2)OCO3)C1	-1	/	1	0	/	/
Cc1ccc(C(=O)CCC(=O)N(C)CC(=O)Nc2ccccc2Br)cc1	-3	-4	0	-3	/	/
CCOC(=O)/C(C#N)=C(C)/C=C1\Sc2ccccc2N1CC	-70	49*	20	-33	39*	50*
COc1cc(CCN(C(=O)c2cccc(S(C)(=O)=O)c2)C(CCc2ccccc2)c2nc3ccccc3[nH]2)cc(OC)c1 (centres undefined)	-1	/	/	0	/	/
Cc1ccc(NC(=O)CN2C(=O)N/C(=C/c3ccc(C)s3)C2=O)cc1	58*	71*	0	101	66*	76*
CCCCC(CCCC)=N/N=C/c1c(O)n(CC)c2cc(C3=NNC(=O)CC3)ccc12	-3	34*	-26	20	17	22*
Cc1sc2nc(CSC(C)C(=O)Nc3ccc(C#N)cc3)[nH]c(=O)c2c1C (centres undefined)	7	29*	-4	20	38*	49*
Cc1ccc(-n2nnnc2SCC(=O)N2CC(=O)Nc3ccccc32)cc1	-1	28*	11	9	36*	46*
Cc1ccc(S(=O)(=O)Nc2cc(C)cn(Cc3ccc(F)cc3)c2=O)cc1	18	24*	-10	18	36*	47*
CCCN(C(=O)c1cccc(S(=O)(=O)N2CCCc3ccccc32)c1)C1CCS(=O)(=O)C1 (centres undefined)	-5	/	-6	-1	/	/
COc1cc(/C=C2\SC(N)=NC2=O)cc(Br)c1O	47*	59*	0	38*	69*	78*
CCOC(=O)C1CCN(C(=O)CCCn2nc(C)c3c(C)n(-c4ccc(C)cc4)nc3c2=O)CC1	-5	-1	25	4	/	/
NC(=O)c1cc2ccccc2o/c1=N/NC(=O)c1cccs1	-4	2	19	-6	/	/
Cc1cc(N=Nc2ccccc2C(=O)O)c(C)c(C)c1O	19	41*	37	32*	42*	60*
COc1ccc(C(=O)Nc2nnc(CC(=O)N/N=C/c3ccc(O)cc3O)s2)cc1	32	53*	21	-13	81*	83*
CCN(CC)c1ccc2cc(S(=O)(=O)c3ccc(C)cc3)c(=O)oc2c1	-2	70*	3	50*	72*	81*
Cc1ccccc1C(C)NC(=O)COC(=O)Cn1cc(C(F)(F)F)ccc1=O (centres undefined)	-5	/	/	-1	/	/
CC[C@@H](C)[C@H](NC(=O)CNC(=O)Cc1c(C)c2c(cc(C)c3c(C)coc32)oc1=O)C(=O)O	0	51*	-2	2	6	7
O=C(NCc1ccc(F)cc1)c1cc(C2CCCN(C(=O)c3ccc4c(c3)CCO4)C2)on1 (centres undefined)	1	/	/	1	/	/
NC(=O)c1cccc([N+](=O)[O-])c1	-2	/	-18	5	/	/
NC1=NC(=O)C(=Cc2ccccc2)S1	2	/	10	11	/	/
COc1cccc(CNC(=O)c2nnn(CC(=O)Nc3cccc(C)c3)c2N)c1	3	-2	-10	-3	/	/

Assay outcomes deposited in PubChem BioAssay by several laboratories.
